This note sets out measurements from ChEMBL document CHEMBL3763097, “Synthesis and biological evaluation of 5,10-dihydro-11H-dibenzo[b,e][1,4]diazepin-11-one structural derivatives as anti-cancer and apoptosis inducing agents” (Eur J Med Chem, 2016).

The source made the active and inactive calls. The rule behind the calls is not given here.

Test [1] concerns A549. Put plainly: Induction of apoptosis in human A549 cells assessed as condensation of nuclei at 0.5 to 2 uM after 48 hrs by Hoechst […] staining based fluorescence microscopy. Format: functional, cell-based. In a few lines: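 Cells at 25×10^4 per well were allowed to adhere 24 h, then treated with 0.5, 1 and 2 µM compound for 48 h at 37 °C. After a PBS wash they were stained with Hoechst […] (5 µg/mL) for 30 min at room temperature and washed twice. Nuclear morphology was viewed by fluorescence microscopy (ex 350/em 460 nm).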

In test [2] the test system is MDA-MB-231. The test is described as follows: Disruption of mitochondrial membrane potential in human MDA-MB-231 cells at 0.5 to 2 uM after 48 hrs by Rhodamine-123 staining based spectrofluorometry. Format: functional. A digest of the protocol: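 Cells were seeded at 5×10^5 cells/mL overnight and treated with 0.5, 1 and 2 µM compound; the methods say 24 h and the results text says 48 h. Trypsinised cells were washed and stained with rhodamine-123 (2 µM in PBS) for 30 min at room temperature in the dark, washed and read by spectrofluorometer. Data are mean ± SD of three independent experiments.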

The subject of test [3] is MDA-MB-231. The test is described as follows: Induction of reactive oxygen species generation in human MDA-MB-231 cells at 0.5 to 2 uM after 48 hrs by carboxy-DCFDA staining based spectrofluorometry relative to control. Type of test: functional.
Test [4] deals with A549. The test is described as follows: Induction of apoptosis in human A549 cells assessed as necrotic cells at 0.5 uM after 24 hrs by Annexin V-FITC/PI dual staining based flow cytometry (reference value: 5.2%). Format: functional.
Test [5] has as its system A549. Put plainly: Induction of apoptosis in human A549 cells assessed as early apoptotic cells at 1 uM after 24 hrs by Annexin V-FITC/PI dual staining based flow cytometry (reference value: 5.3%). Type of test: functional.
The test system of test [6] is A549. Put plainly: Induction of apoptosis in human A549 cells assessed as necrotic cells at 2 uM after 24 hrs by Annexin V-FITC/PI dual staining based flow cytometry (reference value: 5.2%). Format: functional.
Test [7] has as its system MDA-MB-231. The test is described as follows: Induction of apoptosis in human MDA-MB-231 cells assessed as viable cells at 0.5 uM after 24 hrs by Annexin V-FITC/PI dual staining based flow cytometry (reference value: 91%). Format: functional. The following applies: MDA-MB-231, 24 h, read-out: Activity.
Test [8] deals with MDA-MB-231. The test is described as follows: Induction of apoptosis in human MDA-MB-231 cells assessed as necrotic cells at 0.5 uM after 24 hrs by Annexin V-FITC/PI dual staining based flow cytometry (reference value: 1.9%). Type of test: functional.
For test [9], the system named is MDA-MB-231. Put plainly: Induction of apoptosis in human MDA-MB-231 cells assessed as viable cells at 1 uM after 24 hrs by Annexin V-FITC/PI dual staining based flow cytometry (reference value: 91%). Format: functional. The following applies: MDA-MB-231, 24 h, read-out: Activity.
Test [10] deals with MDA-MB-231. Put plainly: Induction of apoptosis in human MDA-MB-231 cells assessed as viable cells at 2 uM after 24 hrs by Annexin V-FITC/PI dual staining based flow cytometry (reference value: 91%). The following applies: MDA-MB-231, 24 h, read-out: Activity. Format: functional.
For test [11], the system named is MDA-MB-231. The test is described as follows: Induction of apoptosis in human MDA-MB-231 cells after 24 hrs by Annexin V-FITC/PI dual staining based flow cytometry. Format: functional, cell-based.
Test [12] can be described thus: Cytotoxicity against human PC3 cells assessed as growth inhibition after 72 hrs by MTT assay. Type of test: functional, cell-based. The following applies: PC-3, 72 h. A digest of the protocol: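 Cells in RPMI 1640 (PC-3, A549, MDA-MB-231) or DMEM (U87MG, MCF-7) with 10% FBS, passages 4-10, were seeded at 3000-5000 per well and left 24 h. Compounds in DMSO/medium were added for 72 h; DMSO served as control. MTT (5 mg/mL) was added for 4 h and formazan dissolved in DMSO. Absorbance was read at 570 nm minus 630 nm. % inhibition was taken versus DMSO, with IC50 by probit; mean ± SD of three experiments in triplicate.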

Test [13] deals with A549. The test is described as follows: Cytotoxicity against human A549 cells assessed as inhibition of colony formation after 24 hrs by methylene blue staining-based assay. Format: functional, cell-based. In a few lines: (§1)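 Clonogenic assay. Cells were plated at 500 per well and allowed to adhere 24 h. Compound was added at 0.1, 1 and 10 µM for 24 h, then medium was replaced and cells grown a further 14 days. Colonies were fixed with 4% paraformaldehyde, stained with 0.5% methylene blue in PBS for 30 min, rinsed and photographed.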

The subject of test [14] is MDA-MB-231. Put plainly: Cytotoxicity against human MDA-MB-231 cells assessed as inhibition of colony formation after 24 hrs by methylene blue staining-based assay. Format: functional, cell-based. In a few lines:
as §1

The subject of test [15] is A549. Put plainly: Antimigratory activity in human A549 cells at 0.5 to 2 uM measured after 24 to 48 hrs by wound healing assay. Type of test: functional, cell-based. A digest of the protocol: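 Wound-healing assay. Cells were seeded at 5×10^5 per well and grown 24 h to a confluent monolayer, then scratched once across the middle with a sterile pipette tip and washed twice with PBS. Compound was added at 0.5, 1 and 2 µM. Wound closure was photographed by phase-contrast microscopy at 0, 24 and 48 h in three or more random fields.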

The subject of test [16] is A549. Put plainly: Cell cycle arrest in human A549 cells assessed as accumulation at S phase at 0.5 uM after 24 to 48 hrs by propidium iodide staining based flow cytometry (reference value: 18.3%). Type of test: functional. A digest of the protocol:
(§2)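 Cells were seeded at 1×10^6 per well and treated 24 h later with 0.5, 1 or 2 µM compound; DMSO-treated cells served as control. Methods give harvest at 48 h (floating plus trypsinised cells); the figure legend says 24 h. Cells were fixed in 70% ethanol for 30 min at 4 °C and stained with PI, Triton X-100 and RNase A for 15 min in the dark. 10000 events were counted by flow cytometry.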

In test [17] the test system is A549. Put plainly: Cell cycle arrest in human A549 cells assessed as accumulation at G0/G1 phase at 2 uM after 24 to 48 hrs by propidium iodide staining based flow cytometry (reference value: 49.1%). Format: functional. In a few lines: as §2
For test [18], the system named is A549. Put plainly: Cell cycle arrest in human A549 cells assessed as accumulation at S phase at 2 uM after 24 to 48 hrs by propidium iodide staining based flow cytometry (reference value: 18.3%). Format: functional. A digest of the protocol: as §2
In test [19] the test system is A549. Put plainly: Cell cycle arrest in human A549 cells assessed as accumulation at G2/M phase at 2 uM after 24 to 48 hrs by propidium iodide staining based flow cytometry (reference value: 22.3 to 31%). Type of test: functional. A digest of the protocol: as §2
For test [20], the system named is MDA-MB-231. The test is described as follows: Cell cycle arrest in human MDA-MB-231 cells assessed as accumulation at G0/G1 phase at 0.5 uM after 24 to 48 hrs by propidium iodide staining based flow cytometry (reference value: 74.4%). Format: functional. A digest of the protocol: as §2
The test system of test [21] is MDA-MB-231. Put plainly: Cell cycle arrest in human MDA-MB-231 cells assessed as accumulation at G0/G1 phase at 1 uM after 24 to 48 hrs by propidium iodide staining based flow cytometry (reference value: 74.4%). Format: functional. A digest of the protocol:
as §2

The subject of test [22] is MDA-MB-231. Put plainly: Cell cycle arrest in human MDA-MB-231 cells assessed as accumulation at G0/G1 phase at 2 uM after 24 to 48 hrs by propidium iodide staining based flow cytometry (reference value: 74.4%). Type of test: functional. A digest of the protocol:
as §2

A further test relates to A549 (human). The test is described as follows: Induction of apoptosis in human A549 cells assessed as early apoptotic cells at 2 uM after 24 hrs by Annexin V-FITC/PI dual staining based flow cytometry (reference value: 0.3%).
Another test has as its system MDA-MB-231 (human). The test is described as follows: Induction of apoptosis in human MDA-MB-231 cells assessed as late apoptotic cells at 2 uM after 24 hrs by Annexin V-FITC/PI dual staining based flow cytometry (reference value: 4.5%).

For `O=C1c2ccccc2Nc2ccccc2N1Cc1cn(Cc2ccccc2)nn1`, in the test on A549 [1], the result was Active. Further, the Activity in the test with MDA-MB-231 [2] was 20%; with A549 [4], 2.5%; with A549 [5], 14.5%; with A549 [6], 3.8%; with MDA-MB-231 [8], 2.5%; in the test with MDA-MB-231 [11], “Dose-dependent effect”. The Activity came to 19.5% in the test with A549 [16]; 34.7% in the test with A549 [17]; 13.8% with A549 [18]; 51.3% with A549 [19]; 73.6% with MDA-MB-231 [20]; 60.1% in the test on MDA-MB-231 [21]. The Activity in the test on MDA-MB-231 [22] amounted to 33.3%; in the test on A549 (human), 19.3%; in the test on MDA-MB-231 (human) it was 17%. For the same molecule, in the test on MDA-MB-231 [3], the “fold change (FC)” value came out at 2.09. Also, the viability at 0.5 µM in the test on MDA-MB-231 [7] was 70%. Besides, the viability at 1 µM with MDA-MB-231 [9] came to 73%. In addition, in the test on MDA-MB-231 [10], the viability at 2 µM came to 62%. In test [12], the IC50 turned out to be 4.21 µM. The inhibition result in the test on A549 [13], in the test on MDA-MB-231 [14] and with A549 [15] was “Dose-dependent effect” each time.
